Reference: the EternaBench riboswitch data

System: MS2 coat protein
Assay: apparent Kd, MS2 coat protein; higher = weaker binding; RNA-MaP array; FMN 200 µM where present
In short: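 The apparent Kd comes from binding curves fitted cluster by cluster, filtered, and summarised as a median. Those curves followed SNAP-549-labelled MS2 coat protein from 0.7 or 1.5 nM, doubling to 3 µM, on Illumina sequencing-chip clusters where stalled E. coli RNA polymerase had transcribed the designs, without and then with constant ligand. The buffer was 100 mM Tris-HCl pH 7.5, 80 mM KCl, 4 mM MgCl2, BSA, DTT, yeast tRNA and Tween-20, and green signal was normalised to red-channel RNA signal and control-cluster median Fmax.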

[1] = designed as: OFF switch for flavin mononucleotide, no ligand
[2] = ligand present: flavin mononucleotide, designed as: OFF switch for flavin mononucleotide
[3] = designed as: ON switch for flavin mononucleotide, no ligand
[4] = ligand present: flavin mononucleotide, designed as: ON switch for flavin mononucleotide

Sequence | apparent Kd [1] [nM] | apparent Kd [2] [nM] | apparent Kd [3] [nM] | apparent Kd [4] [nM]
CCCACGAAAGUCGAACGAUGUAGCAGAAGGACAUGAGGAUCACCCAUGUCAGCUGUAACAGCCAUGUAGGAUAUGCUACAUGGG | 6.05 | 5.77 |  | 
GUAUCUUACCAAGGAUAUUUACGAUUAGUGUAGACAUGAGGAUCACCCAUGUGGCCUUAGUCACGGGAGAAGGUGGUUUGAUAC |  |  | 317 | 73.7
CGUGUUUCGUUGUAACCCAUUUACAUGAGGAUCACCCAUGUAGAGGAUAUAGGUCACCACGGUACCUAGAAGGCUGCAGGUGUG | 30.3 | 41 |  | 
UCACGGAGCCUAGGAUAUACAUGAGGAUCACCCAUGUAUUAACGUUAGUGCUGGACUGAUUUGCUGUAGAAGGAGGUCACCGAA | 20.9 | 43.1 |  | 
ACGCCUCCUGUUAGGAUAUGCAUCGGGCUUCCGCAGCAGAAGGAACAUGAGGAUCACCCAUGUCAAAUAAAAUC | 15.3 | 94.4 |  | 
CGAGAUACGCUCGUCCGAAAGGGACAUGAGGAUCACCCAUGUAGAAGGCGAUGCGCAACUCGCAUUGAGGAUAUAUACUGCAGA | 5.78 | 5.89 |  | 
AAAUUCAGAGGAUAUGCGCAUAGAUAAGACUUUGUUUCUUAACAUGAGGAUCACCCAUGUAGAAGGCUGUACCC | 17.9 | 20.1 |  | 
UUUUAACAUGAGGAUCACCCAUGUGAGGAUAUCGAAAUUUAUAUUUAUAUUAAUUUUACGAGAAGGCACAUUUU | 112 | 125 |  | 
AAGAUGCGGGUAGGAUAUGGGAAUUAAUAAAGACCAGAAGGACUGGUCACACAACAUGAGGAUCACCCAUGUGUGUGUAGUGAA | 12.4 | 10.9 |  | 
GUAGCUAGUACAGGAUAUUAGUGUGUGUAAUAUUGAGAAGGGUACAUGAGGAUCACCCAUGUGAUCAAUCACUGUUAAGGUUGC | 80.4 | 64 |  | 
UAGAUGGGAGGAUAUACGUAGAUACAGAUUCAUGUAGUGCUACAUGAGGAUCACCCAUGUAGAAGGCCCGUCUU | 39.4 | 330 |  | 
UUGAGGUAAGGAUAUAUUAGGAGCGAAGUUACUUGUUUUUUAUAGAAGGUACAUGAGGAUCACCCAUGUGAAUA | 27.7 | 23.4 |  | 
CCAAAAGCUACAGGAUAUCCGACUCGGUUGUCAGGAGAAGGGUGGCAAGACAUGAGGAUCACCCAUGUAGGGUCAUCCUUGAAA | 9.9 | 22.1 |  | 
GUAGUUAGUAGAGGAUAUUAAUAUGUGUAAUAUUGAGAAGGUUACAUGAGGAUCACCCAUGUGAUCAAUCACUGUUAAGGUUGC | 6.97 | 7.06 |  | 
ACAGGAAACACAGGAUAUGAGCGAAAUAGAGACAUGAGGAUCACCCAUGUACCGUAGAGAACCGGUCAGAAGGGUGACUCCCGU |  |  | 25.4 | 18.9
UGGUACAUGGGAGGAUAUAGGUUGAUAACAUGAGGAUCACCCAUGUUAAAUAAGCCGAGAGGCUACUAGAAGGCCCAUGUACCU |  |  | 4.73 | 4.75
GUGAGUGGUCAGGAUAUGCUGUACAAAAGUACAGCAGAAGGGACUACAUGAGGAUCACCCAUGUUUACUUCAUG | 268 | 311 |  | 
AUCAAUCAUGUAGGAUAUGCGUGGCGAAGCUAUGCAGAAGGACAUGAGGAUCACCCAUGUCUUUCUGUCUGCGUACGGACAGGA | 19.4 | 72.9 |  | 
UUAUUUUUACAGAAGGUUUAAUAAUAUAUAUGAGAAGGAUAUGUAACAUGAGGAUCACCCAUGUUUCACCUAUAUGAGGAUCAU | 7.26 | 6.11 |  | 
UUUGCAUUCCGAGGAUAUUCAUAUAAUAAAUAAACAUGAGGAUCACCCAUGUGGCGAUAGCCUAGGGAGAAGGCGGUUUGCUUU |  |  | 87.7 | 29.6
UGAAUCAUGCCAUGCGCUGACAUGAGGAUCACCCAUGUGUACAAGGAUAUGUUGGUCGACGAUCGGCAGAAGGUGUAAUGGGAU | 319 | 764 |  | 
AUACUCAUGUAAGGAUAUGCAGCCGAAACGGCUGCAGAAGGUACUAAAAUACAUGAGGAUCACCCAUGUCUUUUUAAUUUAGAC |  |  | 258 | 255
ACAUGAGGAUCACCCAUGUAAAAUUAAGAAGGUAGAUACUUGAGGAUCACCCAUGUACAUGGGACUAAGGAUAUUAUAAUAAUU |  |  | 55.7 | 49.1
AGGAUGUUAGGAUAUCGGAUAUGCUGGAGGAGGUGGAUUUACGAGAAGGAACAUGAGGAUCACCCAUGUUGGAG | 22.5 | 25.1 |  | 
GCAUUUAAUACAGGAUAUGUAAGUAUACAUUAGAUUGGUAUAGUCACAACAACAGAAGGGUAGAACAUGAGGAUCACCCAUGUA |  |  | 97.3 | 62.9
GCAGAUCACGUGAGGAUAUCGUCUACCUCGGUAGUCGAGAAGGCACAUGAGGAUCACCCAUGUGAGUGUUCUGC | 20.1 | 19.5 |  | 
GUAGCAUACGGAGGAUAUUCAUUAAAACAUGAGGAUCACCCAUGUAAAUUGGGAGAAGGCCGUAUGCUACAAGAGCGAAAGCUC |  |  | 18.3 | 5.48
GCAGGAUAAGUGAGGAUAUACCUAUGGAUACAUAGGUAGAAGGUACAUGAGGAUCACCCAUGUUCCUCACCUGC | 9.54 | 10.1 |  | 

Sequence | apparent Kd [1] [nM] | apparent Kd [2] [nM] | apparent Kd [3] [nM] | apparent Kd [4] [nM]
GGAUUUACUGAGGAUAUUGCAUCACCCGACUGAUAAGAAGGCAGAACAUGAGGAUCACCCAUGUGGGUCGUCAA | 21.9 | 28.2 |  | 
GCAGCAAUCUUUAACAUGAGGAUCACCCAUGUCGAGAGAUAUGAGGAUAUGCAUCUGAAGAAGAUGCAGAAGGCAUUGUGCUGC |  |  | 6.26 | 5
CCCGACUAGAAGUCGAUACGGAGGAGAAGGCGCCUCCUGGGUCCACAUGAGGAUCACCCAUGUGGCGAGGAUAUCCUCAGUUUU | 10.9 | 96.6 |  | 
UCUAAUUAGUGAGGAUAUGCAUAAUUUAUAACUGCAGAAGGCACAAACCUCAAGACAUGAGGAUCACCCAUGUGGAAUAUAGAU | 93.8 | 215 |  | 
CCGACGAAAGUCGAACGAUGUAGCAGAAGGACAUGAGGAUCACCCAUGUCAGCUGUAACAGCCAUGUAGGAUAUGCUACAUCGA | 4.41 | 5.85 |  | 
UAAAAACAUGAGGAUCACCCAUGUGAGGAUAUCGAAAAAAAAAAAUUAAAAAAGGAAGCGAGAAGGUACGGGAU | 53.1 | 49.6 |  | 
GCCAUCUCAUGAGGAUAUGCUCCUGUUUCGGGAGCAGAAGGCAUGUCAUAAGACAUGAGGAUCACCCAUGUAGUUAAGAUGGCA |  |  | 256 | 11.3
GUCCUUUCUGAGGAUAUUAUCUUUUUCGAUUGAUAAGAAGGCAGUACAUGAGGAUCACCCAUGUGGGUUGUCUG | 31 | 131 |  | 
UUUAUGUAAGGAUAUGCGGGCGGGCGCGUUUGUGUUUGUUUGUAGAAGGUACAUGAGGAUCACCCAUGUAGUGG | 133 | 169 |  | 
GUUUACGCAUGAGGAUAUGCUCGCAUUUCAAGAGCAGAAGGUAUGUCUUUAGACAUGAGGAUCACCCAUGUAUUUAUCAUUGAA |  |  | 166 | 28.4
AGCAUGUAAGGAUAUGCAAGUGGUACGGAUAGUACCAUAAAGCAGAAGGUACAUGAGGAUCACCCAUGUGCUCC | 36.3 | 66.7 |  | 
UGGUACUAGGGAGGAUAUGGGAAGAUACAUGAGGAUCACCCAUGUUUAAGAAUGCCGAGAGGCAACGAGAAGGCCCUAGUACCU |  |  | 793 | 132
UUAUACAUUCGAGGAUAUCGGAGAGAAAUCAUUCGAGAAGGCGAUUCAUGAUGUAUUAUCCUGGACAUGAGGAUCACCCAUGUA |  |  | 79.7 | 68.5
UUAAAUCAUGUAGGAUAUGCAUGGCGAAGCUACGCAGAAGGACAUGAGGAUCACCCAUGUGCUAGCGACUGAGUACAGUUGCAA | 56.4 | 325 |  | 
UGUCGGAGCCGAGGAUAUUACAUGAGGAUCACCCAUGUAUGAACCAAUAGCUGGAAACAGCAAUGUAAGAAGGCUGCUCCGACA | 5.08 | 15.7 |  | 
UUUUUGUGAGGAUAUGGAAUAUCUUCUAUUUAUUAUUAAUUCCAGAAGGCACAUGAGGAUCACCCAUGUAUUUU | 19.9 | 25.2 |  | 
ACAGUCACAAUAACUUGUGGGCGUGAGGAUAUAUAUGGCUCGGAGCGGACAUGAGGAUCACCCAUGUAGAAGGCACGAACUAAU | 6.1 | 8.54 |  | 
AUCAGCUCGUCAGGAUAUACAUGAUAGAUCGAUUAAUUAAUUAAUUUAACAUGAGGAUCACCCAUGUAGAAGGGACGAGCUGAU | 68.5 | 67.4 |  | 
GUAGCUAUCGGAGGAUAUUCAUAGCCGAAAGGCACAUGAGGAUCACCCAUGUGGCGAAAGCCUUGGGAGAAGGCCGAUAGCUAC |  |  | 270 | 18.7
GUGUACAGAGGAUAUAUAUGAGCUAGGAAACUAGCAAACUCACAUGAGGAUCACCCAUGUAGAAGGCUGUACAC | 29.4 | 156 |  | 
AAAUCGGUAGAGGAUAUUGUACAGGAAACGGUGCGAGAAGGUUGCACAUGAGGAUCACCCAUGUUUAGUUGCGA | 34.9 | 34 |  | 
GGGAGACAUGAGGAUCACCCAUGUGAAAACGUGCGAGGAUAUCUAUGGAAACCAUACUGUAGAGAAGGCGUUUGUC |  |  | 88.4 | 46.6
UUGAUUAUACAAGGAUAUCAAUUGUAUACAAGUCUUACAUGAGGAUCACCCAUGUUAAAUUUUUUUGAGAAGGUGUAUUGUCAG |  |  | 40.2 | 24
GGGAGACAUGAGGAUCACCCAUGUGAAAACGUGGCAGGAUAUGCAUGGAAACCAUACUGUGCAGAAGGGCCUUGUC |  |  | 60.5 | 33.1
UACGGACAUGAGGAUCACCCAUGUGAGGAUAUCGAUAACGAUAGCAUAAUAUAAUCGGCGAGAAGGCACAGCGU | 32.7 | 40.9 |  | 
ACUAUACGAGGAUAUACUGUCGGGCCUCGGACAUAAAUAAGACAUGAGGAUCACCCAUGUAGAAGGCGUUUACU | 25.6 | 46 |  | 
GGAUUACAUGAGGAUCACCCAUGUGAGGAUAUCGAUGUCCCUAGCAGCGUGCGGGACUCGAGAAGGCACUUGGA | 47.5 | 248 |  | 
